Measured values published in ChEMBL document CHEMBL4431333, “Synthesis, Antibacterial, and Anticancer Evaluation of Novel Spiramycin-Like Conjugates Containing C(5) Triazole Arm” (J Med Chem, 2016).
≈ marks a conversion by molar mass, not a printed value. Calls of active or inactive are those of the source. No cut-off for these calls is given here.

Assays:
[1] = Solubility of compound in water; type: physicochemical
Bacillus spizizenii = assay: Antibacterial activity against Bacillus subtilis ATCC 6633 after 18 hrs by serial microdilution method; type: functional
Micrococcus luteus = assay: Antibacterial activity against Micrococcus luteus ATCC 10240 after 18 hrs by serial microdilution method; type: functional
Staphylococcus aureus [2] = assay: Antibacterial activity against methicillin-resistant Staphylococcus aureus isolate 1 after 18 hrs by serial microdilution method; type: functional
How it was run: (§1)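 Clinical MRSA isolates, confirmed by cefoxitin 30 μg disc diffusion (EUCAST) and PCR for mecA. MIC by EUCAST broth microdilution in Mueller–Hinton II broth. Compounds dissolved in DMSO and diluted in broth, tested at 0.064–64 μg mL−1. Final inoculum approximately 5 × 10^5 CFU mL−1. Read after 18 h at 35 ± 2 °C.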

Staphylococcus aureus [3] = assay: Antibacterial activity against methicillin-resistant Staphylococcus aureus isolate 2 after 18 hrs by serial microdilution method; type: functional; how it was run: as §1
[4] = tested on: Staphylococcus epidermidis; assay: Antibacterial activity against Staphylococcus epidermidis ATCC 12228 after 18 hrs by serial microdilution method; type: functional
[5] = tested on: Staphylococcus epidermidis; assay: Antibacterial activity against Staphylococcus epidermidis ATCC 49134 after 18 hrs by serial microdilution method; type: functional
Streptococcus pneumoniae = assay: Antibacterial activity against Streptococcus pneumoniae ATCC 49619 after 18 hrs by serial microdilution method; type: functional
NHDF = assay: Cytotoxicity against HDF assessed as reduction in cell survival after 72 hrs by sulforhodamine B assay; type: cell-based, Homo sapiens
[6] = (§2) Selectivity index, ratio of IC50 for HDF to IC50 for human KB cells
Homo sapiens [7] = species on record: Homo sapiens; assay: (§3) Selectivity index, ratio of IC50 for HDF to IC50 for human HeLa cells
Homo sapiens [8] = species on record: Homo sapiens; assay: as §2
Homo sapiens [9] = species on record: Homo sapiens; assay: (§4) Selectivity index, ratio of IC50 for HDF to IC50 for human MCF7 cells
Homo sapiens [10] = species on record: Homo sapiens; assay: (§5) Selectivity index, ratio of IC50 for HDF to IC50 for human HepG2 cells
[11] = Octanol-water partition coefficient, log P of compound after 1 hr by UV-visible spectrophotometric analysis; type: physicochemical
HeLa = assay: Cytotoxicity against human HeLa cells assessed as reduction in cell survival after 72 hrs by sulforhodamine B assay; type: functional, cell-based
KB = assay: Cytotoxicity against human KB cells assessed as reduction in cell survival after 72 hrs by sulforhodamine B assay; type: functional, cell-based
MCF7 = assay: Cytotoxicity against human MCF7 cells assessed as reduction in cell survival after 72 hrs by sulforhodamine B assay; type: functional, cell-based
HepG2 = assay: Cytotoxicity against human HepG2 cells assessed as reduction in cell survival after 72 hrs by sulforhodamine B assay; type: functional, cell-based
[12] = as §3
[13] = as §4
[14] = as §5

For `CO/C1=C\CC(=O)O[C@H](C)C/C=C/C=C/[C@H](O[C@H]2CC[C@H](N(C)C)[C@@H](C)O2)[C@H](C)C[C@@H]2C[C@H](OCc3cn(Cc4ccccc4)nn3)O[C@@H]12`, the solubility ([1]; buffer) was “Insoluble”.

`CO/C1=C\CC(=O)O[C@H](C)C/C=C/C=C/[C@H](O[C@H]2CC[C@H](N(C)C)[C@@H](C)O2)[C@H](C)C[C@@H]2C[C@H](OCc3cn([C@H]4O[C@@H](CO)[C@H](O)[C@@H](O)[C@@H]4O)nn3)O[C@@H]12` gave an MIC (Bacillus spizizenii; ATCC 6633, 18 h) of 85.2 µM (≈ 64 µg/mL), an MIC (Micrococcus luteus; ATCC 10240, 18 h) of 85.2 µM (≈ 64 µg/mL) and an MIC (Staphylococcus aureus [2]; isolate 1, 18 h) of over 85.2 µM. It also gave an MIC (Staphylococcus aureus [3]; isolate 2, 18 h) of over 85.2 µM, an MIC ([4]; ATCC 12228, 18 h) of 85.2 µM (≈ 64 µg/mL) and an MIC ([5]; ATCC 49134, 18 h) of 85.2 µM (≈ 64 µg/mL). For the same compound, the MIC (Streptococcus pneumoniae; ATCC 49619, 18 h) was 10.7 µM (≈ 8 µg/mL).

In the case of `CO/C1=C\CC(=O)O[C@H](C)C/C=C/C=C/[C@H](O[C@H]2CC[C@H](N(C)C)[C@@H](C)O2)[C@H](C)C[C@@H]2C[C@H](OCc3cn([C@H]4C[C@H](n5cc(C)c(=O)[nH]c5=O)O[C@@H]4CO)nn3)O[C@@H]12`, the solubility ([1]; buffer) is reported as “Insoluble”.

With `CO/C1=C\CC(=O)O[C@H](C)C/C=C/C=C/[C@H](O[C@H]2CC[C@H](N(C)C)[C@@H](C)O2)[C@H](C)C[C@@H]2C[C@H](OCc3ccc(F)cc3)O[C@@H]12` the Activity (Bacillus spizizenii) was “inactive”, the Activity (Micrococcus luteus) was “inactive” and the Activity (Staphylococcus aureus [2]) was “inactive”. The Activity [4] was “inactive”, the Activity (Streptococcus pneumoniae) was “inactive” and the solubility ([1]; buffer) was “Insoluble”.

For `O=c1[nH]cc(F)c(=O)[nH]1` [FLUOROURACIL], the IC50 (NHDF; Homo sapiens, NHDF, 72 h) was 7.02 µM and the “Ratio IC50” value [6] was 1.45.

For `O=c1[nH]c(=O)n([C@H]2C[C@H](O)[C@@H](CO)O2)cc1F` [FLOXURIDINE], the “Ratio IC50” value [6] was 1.5.

For `CO/C1=C\CC(=O)O[C@H](C)C/C=C/C=C/[C@H](O[C@H]2CC[C@H](N(C)C)[C@@H](C)O2)[C@H](C)C[C@@H]2C[C@H](OCc3cn(CC4CCCCC4)nn3)O[C@@H]12`, the solubility ([1]; buffer) was “Insoluble”.

In the case of SPIRAMYCIN [listing 1 of 2 here], the MIC (Bacillus spizizenii) is reported as 0.59 µM, the MIC (Micrococcus luteus) is reported as 0.3 µM and the MIC (Staphylococcus aureus [2]) is reported as 9.49 µM. It also gave an MIC (Staphylococcus aureus [3]) of 4.74 µM, an MIC [4] of 2.37 µM and an MIC [5] of 2.37 µM. For the same compound, the MIC (Streptococcus pneumoniae) was 0.3 µM, the Ratio IC50 (Homo sapiens [7]) was 0.9 and the Ratio IC50 (Homo sapiens [8]) was 0.9. It also gave a Ratio IC50 (Homo sapiens [9]) of 0.94 and a Ratio IC50 (Homo sapiens [10]) of 1.02.

`COC1=C\[C@@H](CC=O)C[C@@H](C)[C@@H](O[C@H]2CC[C@H](N(C)C)[C@@H](C)O2)/C=C/C=C/C[C@@H](C)OC(=O)\C=C\1` gave an MIC (Bacillus spizizenii; ATCC 6633, 18 h) of 16.3 µM (≈ 8 µg/mL), an MIC (Micrococcus luteus; ATCC 10240, 18 h) of 8.17 µM (≈ 4 µg/mL) and an MIC (Staphylococcus aureus [2]; isolate 1, 18 h) of 32.7 µM (≈ 16 µg/mL). For the same compound, the MIC (Staphylococcus aureus [3]; isolate 2, 18 h) was 32.7 µM (≈ 16 µg/mL), the MIC ([4]; ATCC 12228, 18 h) was 16.3 µM (≈ 8 µg/mL) and the MIC ([5]; ATCC 49134, 18 h) was 16.3 µM (≈ 8 µg/mL). For the same compound, the MIC (Streptococcus pneumoniae; ATCC 49619, 18 h) was 4.08 µM (≈ 2 µg/mL), the logP at 1 h [11] was 0.74 and the IC50 (HeLa; Homo sapiens, HeLa, 72 h) was 127 µM. For the same compound, the IC50 (KB; Homo sapiens, KB, 72 h) was 133 µM, the IC50 (MCF7; Homo sapiens, MCF7, 72 h) was 131 µM and the IC50 (HepG2; Homo sapiens, HepG2, 72 h) was 135 µM. For the same compound, the IC50 (NHDF; Homo sapiens, NHDF, 72 h) was 139 µM, the “Ratio IC50” value [12] was 1.1 and the “Ratio IC50” value [6] was 1.05. For the same compound, the “Ratio IC50” value [13] was 1.07, the “Ratio IC50” value [14] was 1.03 and the solubility ([1]; water, read-out: solubility) was 700 µg/mL (≈ 1430 µM).

For `Cc1cn([C@H]2C[C@H](N=[N+]=[N-])[C@@H](CO)O2)c(=O)[nH]c1=O` [ZIDOVUDINE], the IC50 (MCF7; Homo sapiens, MCF7, 72 h) was 7.67 µM, the “Ratio IC50” value [12] was 1.34 and the “Ratio IC50” value [6] was 1.48. For the same compound, the “Ratio IC50” value [13] was 1.88.

In the case of `C#CCO[C@H]1C[C@H]2C[C@@H](C)[C@@H](O[C@H]3CC[C@H](N(C)C)[C@@H](C)O3)/C=C/C=C/C[C@@H](C)OC(=O)C/C=C(\OC)[C@@H]2O1`, the Activity (Bacillus spizizenii) is reported as “inactive”, the Activity (Micrococcus luteus) is reported as “inactive” and the Activity (Staphylococcus aureus [2]) is reported as “inactive”. For the same compound, the Activity (Staphylococcus aureus [3]) was “inactive”, the Activity [4] was “inactive” and the Activity [5] was “inactive”. For the same compound, the Activity (Streptococcus pneumoniae) was “inactive” and the solubility ([1]; buffer) was “Insoluble”.

For `CO/C1=C\CC(=O)O[C@H](C)C/C=C/C=C/[C@H](O[C@H]2CC[C@H](N(C)C)[C@@H](C)O2)[C@H](C)C[C@@H]2C[C@H](OCc3cn(C4CCCCC4)nn3)O[C@@H]12`, the solubility ([1]; buffer) was “Insoluble”.

Compound `CO/C1=C\CC(=O)O[C@H](C)C/C=C/C=C/[C@H](O[C@H]2CC[C@H](N(C)C)[C@@H](C)O2)[C@H](C)C[C@@H]2C[C@H](OCc3cn([C@H]4O[C@@H](CO)[C@@H](O)[C@@H](O)[C@@H]4O)nn3)O[C@@H]12` has an MIC (Bacillus spizizenii; ATCC 6633, 18 h) of 85.2 µM (≈ 64 µg/mL), an MIC (Micrococcus luteus; ATCC 10240, 18 h) of 85.2 µM (≈ 64 µg/mL) and an MIC (Staphylococcus aureus [2]; isolate 1, 18 h) of over 85.2 µM. For the same compound, the MIC (Staphylococcus aureus [3]; isolate 2, 18 h) was over 85.2 µM, the MIC ([4]; ATCC 12228, 18 h) was over 85.2 µM and the MIC ([5]; ATCC 49134, 18 h) was over 85.2 µM. The MIC (Streptococcus pneumoniae; ATCC 49619, 18 h) was 10.7 µM (≈ 8 µg/mL).

For `CO/C1=C\CC(=O)O[C@H](C)C/C=C/C=C/[C@H](O[C@H]2CC[C@H](N(C)C)[C@@H](C)O2)[C@H](C)C[C@@H]2C[C@H](OCc3cn(CC4CCOCC4)nn3)O[C@@H]12`, the Activity (Bacillus spizizenii) was “inactive”, the Activity (Micrococcus luteus) was “inactive” and the Activity (Staphylococcus aureus [2]) was “inactive”. The Activity (Staphylococcus aureus [3]) was “inactive”, the Activity [4] was “inactive” and the Activity [5] was “inactive”. For the same compound, the Activity (Streptococcus pneumoniae) was “inactive” and the solubility ([1]; buffer) was “Insoluble”.

Work on SPIRAMYCIN [listing 2 of 2 here] yielded a logP ([11]; 1 h) of 0.58, an IC50 (HeLa; hela) of 34.4 µM and an IC50 (KB; kb) of 31.3 µM. It also gave an IC50 (MCF7; mcf7) of 33.1 µM, an IC50 (HepG2; hepg2) of 30.5 µM and an IC50 (NHDF; nhdf) of 31.1 µM. The solubility ([1]; buffer) was 4500 µg/mL.

For `C=CCO[C@H]1C[C@H]2C[C@@H](C)[C@@H](O[C@H]3CC[C@H](N(C)C)[C@@H](C)O3)/C=C/C=C/C[C@@H](C)OC(=O)C/C=C(\OC)[C@@H]2O1`, the Activity (Bacillus spizizenii) was “inactive”, the Activity (Micrococcus luteus) was “inactive” and the Activity (Staphylococcus aureus [2]) was “inactive”. For the same compound, the Activity [4] was “inactive”, the Activity (Streptococcus pneumoniae) was “inactive” and the solubility ([1]; buffer) was “Insoluble”.

In the case of `Nc1ccn([C@@H]2O[C@H](CO)[C@@H](O)[C@@H]2O)c(=O)n1` [CYTARABINE], the “Ratio IC50” value [6] is reported as 1.23.

For `CO/C1=C\CC(=O)O[C@H](C)C/C=C/C=C/[C@H](O[C@H]2CC[C@H](N(C)C)[C@@H](C)O2)[C@H](C)C[C@@H]2C[C@H](OCc3cn(C4CCCCCC4)nn3)O[C@@H]12`, the solubility ([1]; buffer) was “Insoluble”.
